# Laboratory results reported in ChEMBL document CHEMBL5303300, “EUbOPEN Chemogenomics Library - Multiplex” (2023).
# Where “and” joins values, the source holds several entries; their conditions need not be identical. Equal values may be shown once.
# Columns and labels:
# Assay type in all cases: toxicity, cell-based
# Fibroblast = assay: Multiplex assay against human fibroblast; conditions: number of replicates 2
# Method in brief: (§1)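 Values for tubulin, mitochondrial-mass and membrane-permeability phenotypes are per cents of cells with healthy nuclei. These cells were identified by CellPathfinder machine-learning gating of live cells that had been stained at seeding with Hoechst33342, BioTracker Green Microtubule Cytoskeleton Dye, MitoTracker Red and Annexin V Alexa Fluor 680 and imaged on a CQ1 microscope at 37°C and 5% CO2 after compound addition. The gating first set Hoechst high-intensity objects apart from normal cells, then split normal cells into healthy, pyknosed or fragmented nuclei, and pyknosed cells into mitotic or apoptotic.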
# U2OS = assay: Multiplex assay against U2OS; conditions: human, number of replicates 2; method in brief: as §1
# HEK-293T = assay: Multiplex assay against HEK293T; conditions: human, number of replicates 2; method in brief: as §1
# [1] = 12 h, 1 µM, compound concentration 1 uM
# [2] = 12 h, 10 µM, compound concentration 10 uM
# [3] = 24 h, 1 µM, compound concentration 1 uM
# [4] = 24 h, 10 µM, compound concentration 10 uM
# [5] = 48 h, 1 µM, compound concentration 1 uM
# [6] = 48 h, 10 µM, compound concentration 10 uM
smiles,measurement,setting,value
CC(C)(C)c1cnc(CSc2cnc(NC(=O)C3CCNCC3)s2)o1 [BMS-387032],Population Apoptotic (%),Fibroblast; [1],56% and 46%
same,Population Fragmented Nuclei (%),Fibroblast; [1],8% and 6%
same,Population Healthy Nuclei (%),Fibroblast; [1],60% and 72%
same,Population Hoechst High Intensity Objects (%),Fibroblast; [1],0%
same,Population Membrane Permeable-Phenotype (%),Fibroblast; [1],6% and 7%
same,Population Mitochondria Different-Phenotype (%),Fibroblast; [1],0% and 2%
same,Population Mitotic Cells (%),Fibroblast; [1],43% and 53%
same,Population Normal (%),Fibroblast; [1],100%
same,Population Pyknosed Nuclei (%),Fibroblast; [1],31% and 21%
same,Population Tubulin-Different-Phenotype (%),Fibroblast; [1],15% and 16%
same,Total Cell Count,Fibroblast; [1],96 and 204
same,Population Apoptotic (%),Fibroblast; [2],46% and 38%
same,Population Fragmented Nuclei (%),Fibroblast; [2],7% and 9%
same,Population Healthy Nuclei (%),Fibroblast; [2],58% and 67%
same,Population Hoechst High Intensity Objects (%),Fibroblast; [2],0%
same,Population Membrane Permeable-Phenotype (%),Fibroblast; [2],3% and 6%
same,Population Mitochondria Different-Phenotype (%),Fibroblast; [2],4% and 8%
same,Population Mitotic Cells (%),Fibroblast; [2],53% and 61%
same,Population Normal (%),Fibroblast; [2],100%
same,Population Pyknosed Nuclei (%),Fibroblast; [2],33% and 23%
same,Population Tubulin-Different-Phenotype (%),Fibroblast; [2],37% and 43%
same,Total Cell Count,Fibroblast; [2],141 and 213
same,Population Apoptotic (%),Fibroblast; [3],64% and 54%
same,Population Fragmented Nuclei (%),Fibroblast; [3],12% and 10%
same,Population Healthy Nuclei (%),Fibroblast; [3],61% and 63%
same,Population Hoechst High Intensity Objects (%),Fibroblast; [3],0%
same,Population Membrane Permeable-Phenotype (%),Fibroblast; [3],7% and 9%
same,Population Mitochondria Different-Phenotype (%),Fibroblast; [3],0% and 1%
same,Population Mitotic Cells (%),Fibroblast; [3],35% and 45%
same,Population Normal (%),Fibroblast; [3],100%
same,Population Pyknosed Nuclei (%),Fibroblast; [3],26%
same,Population Tubulin-Different-Phenotype (%),Fibroblast; [3],21% and 18%
same,Total Cell Count,Fibroblast; [3],106 and 208
same,Population Apoptotic (%),Fibroblast; [4],52% and 71%
same,Population Fragmented Nuclei (%),Fibroblast; [4],12% and 11%
same,Population Healthy Nuclei (%),Fibroblast; [4],49% and 62%
same,Population Hoechst High Intensity Objects (%),Fibroblast; [4],0%
same,Population Membrane Permeable-Phenotype (%),Fibroblast; [4],6% and 7%
same,Population Mitochondria Different-Phenotype (%),Fibroblast; [4],10% and 12%
same,Population Mitotic Cells (%),Fibroblast; [4],47% and 28%
same,Population Normal (%),Fibroblast; [4],100%
same,Population Pyknosed Nuclei (%),Fibroblast; [4],37% and 26%
same,Population Tubulin-Different-Phenotype (%),Fibroblast; [4],41% and 40%
same,Total Cell Count,Fibroblast; [4],147 and 198
same,Population Apoptotic (%),Fibroblast; [5],74% and 73%
same,Population Fragmented Nuclei (%),Fibroblast; [5],12% and 14%
same,Population Healthy Nuclei (%),Fibroblast; [5],49% and 52%
same,Population Hoechst High Intensity Objects (%),Fibroblast; [5],0%
same,Population Membrane Permeable-Phenotype (%),Fibroblast; [5],23% and 15%
same,Population Mitochondria Different-Phenotype (%),Fibroblast; [5],2% and 0%
same,Population Mitotic Cells (%),Fibroblast; [5],25% and 26%
same,Population Normal (%),Fibroblast; [5],100%
same,Population Pyknosed Nuclei (%),Fibroblast; [5],38% and 33%
same,Population Tubulin-Different-Phenotype (%),Fibroblast; [5],33% and 30%
same,Total Cell Count,Fibroblast; [5],183 and 115
same,Population Apoptotic (%),Fibroblast; [6],64% and 73%
same,Population Fragmented Nuclei (%),Fibroblast; [6],14% and 11%
same,Population Healthy Nuclei (%),Fibroblast; [6],43% and 38%
same,Population Hoechst High Intensity Objects (%),Fibroblast; [6],0%
same,Population Membrane Permeable-Phenotype (%),Fibroblast; [6],10% and 22%
same,Population Mitochondria Different-Phenotype (%),Fibroblast; [6],8% and 16%
same,Population Mitotic Cells (%),Fibroblast; [6],35% and 26%
same,Population Normal (%),Fibroblast; [6],100%
same,Population Pyknosed Nuclei (%),Fibroblast; [6],41% and 49%
same,Population Tubulin-Different-Phenotype (%),Fibroblast; [6],44% and 58%
same,Total Cell Count,Fibroblast; [6],194 and 137
same,Population Apoptotic (%),U2OS; [1],83% and 88%
same,Population Healthy Nuclei (%),U2OS; [1],60% and 73%
same,Population Hoechst High Intensity Objects (%),U2OS; [1],1% and 0%
same,Population Membrane Permeable-Phenotype (%),U2OS; [1],8% and 3%
same,Population Mitochondria Different-Phenotype (%),U2OS; [1],2% and 4%
same,Population Mitotic Cells (%),U2OS; [1],16% and 12%
same,Population Normal (%),U2OS; [1],98% and 100%
same,Population Pyknosed Nuclei (%),U2OS; [1],10% and 19%
same,Population Tubulin-Different-Phenotype (%),U2OS; [1],80% and 82%
same,Total Cell Count,U2OS; [1],61 and 128
same,Population Apoptotic (%),U2OS; [2],85% and 65%
same,Population Healthy Nuclei (%),U2OS; [2],32% and 71%
same,Population Hoechst High Intensity Objects (%),U2OS; [2],0% and 1%
same,Population Mitochondria Different-Phenotype (%),U2OS; [2],7% and 11%
same,Population Mitotic Cells (%),U2OS; [2],14% and 35%
same,Population Normal (%),U2OS; [2],100% and 98%
same,Population Pyknosed Nuclei (%),U2OS; [2],17% and 22%
same,Population Apoptotic (%),U2OS; [3],66% and 94%
same,Population Fragmented Nuclei (%),U2OS; [3],22% and 9%
same,Population Healthy Nuclei (%),U2OS; [3],62% and 69%
same,Population Hoechst High Intensity Objects (%),U2OS; [3],1% and 0%
same,Population Membrane Permeable-Phenotype (%),U2OS; [3],8% and 1%
same,Population Mitochondria Different-Phenotype (%),U2OS; [3],5%
same,Population Normal (%),U2OS; [3],98% and 100%
same,Population Pyknosed Nuclei (%),U2OS; [3],15% and 21%
same,Population Tubulin-Different-Phenotype (%),U2OS; [3],75% and 77%
same,Total Cell Count,U2OS; [3],60 and 163
same,Population Apoptotic (%),U2OS; [4],87% and 78%
same,Population Healthy Nuclei (%),U2OS; [4],32% and 41%
same,Population Hoechst High Intensity Objects (%),U2OS; [4],0%
same,Population Mitochondria Different-Phenotype (%),U2OS; [4],21% and 25%
same,Population Mitotic Cells (%),U2OS; [4],12% and 21%
same,Population Normal (%),U2OS; [4],100% and 99%
same,Population Pyknosed Nuclei (%),U2OS; [4],18% and 46%
same,Population Tubulin-Different-Phenotype (%),U2OS; [4],57% and 52%
same,Population Apoptotic (%),U2OS; [5],68% and 93%
same,Population Fragmented Nuclei (%),U2OS; [5],23% and 8%
same,Population Healthy Nuclei (%),U2OS; [5],55% and 66%
same,Population Hoechst High Intensity Objects (%),U2OS; [5],0%
same,Population Mitochondria Different-Phenotype (%),U2OS; [5],6% and 5%
same,Population Normal (%),U2OS; [5],100%
same,Population Pyknosed Nuclei (%),U2OS; [5],21% and 25%
same,Population Tubulin-Different-Phenotype (%),U2OS; [5],89% and 80%
same,Total Cell Count,U2OS; [5],89 and 235
same,Population Apoptotic (%),U2OS; [6],84% and 94%
same,Population Healthy Nuclei (%),U2OS; [6],21% and 9%
same,Population Hoechst High Intensity Objects (%),U2OS; [6],0% and 4%
same,Population Membrane Permeable-Phenotype (%),U2OS; [6],80% and 41%
same,Population Mitochondria Different-Phenotype (%),U2OS; [6],40% and 52%
same,Population Mitotic Cells (%),U2OS; [6],15% and 5%
same,Population Normal (%),U2OS; [6],100% and 95%
same,Population Pyknosed Nuclei (%),U2OS; [6],27% and 75%
same,Population Tubulin-Different-Phenotype (%),U2OS; [6],50% and 76%
same,Population Apoptotic (%),HEK-293T; [1],64% and 60%
same,Population Fragmented Nuclei (%),HEK-293T; [1],3%
same,Population Healthy Nuclei (%),HEK-293T; [1],69% and 77%
same,Population Hoechst High Intensity Objects (%),HEK-293T; [1],17% and 10%
same,Population Membrane Permeable-Phenotype (%),HEK-293T; [1],6% and 0%
same,Population Mitochondria Different-Phenotype (%),HEK-293T; [1],54%
same,Population Mitotic Cells (%),HEK-293T; [1],35% and 40%
same,Population Normal (%),HEK-293T; [1],82% and 89%
same,Population Pyknosed Nuclei (%),HEK-293T; [1],26% and 18%
same,Population Tubulin-Different-Phenotype (%),HEK-293T; [1],75% and 77%
same,Population Apoptotic (%),HEK-293T; [2],87% and 73%
same,Population Fragmented Nuclei (%),HEK-293T; [2],6% and 3%
same,Population Healthy Nuclei (%),HEK-293T; [2],77% and 90%
same,Population Hoechst High Intensity Objects (%),HEK-293T; [2],18% and 15%
same,Population Membrane Permeable-Phenotype (%),HEK-293T; [2],3% and 1%
same,Population Mitochondria Different-Phenotype (%),HEK-293T; [2],66% and 67%
same,Population Mitotic Cells (%),HEK-293T; [2],12% and 26%
same,Population Normal (%),HEK-293T; [2],81% and 84%
same,Population Tubulin-Different-Phenotype (%),HEK-293T; [2],84% and 85%
same,Population Apoptotic (%),HEK-293T; [3],73% and 69%
same,Population Fragmented Nuclei (%),HEK-293T; [3],6% and 5%
same,Population Healthy Nuclei (%),HEK-293T; [3],70% and 72%
same,Population Hoechst High Intensity Objects (%),HEK-293T; [3],22% and 14%
same,Population Membrane Permeable-Phenotype (%),HEK-293T; [3],3% and 0%
same,Population Mitochondria Different-Phenotype (%),HEK-293T; [3],58% and 61%
same,Population Mitotic Cells (%),HEK-293T; [3],26% and 30%
same,Population Normal (%),HEK-293T; [3],77% and 85%
same,Population Pyknosed Nuclei (%),HEK-293T; [3],23% and 21%
same,Population Tubulin-Different-Phenotype (%),HEK-293T; [3],69% and 71%
same,Population Apoptotic (%),HEK-293T; [4],87% and 75%
same,Population Fragmented Nuclei (%),HEK-293T; [4],9% and 5%
same,Population Healthy Nuclei (%),HEK-293T; [4],73% and 85%
same,Population Hoechst High Intensity Objects (%),HEK-293T; [4],19% and 17%
same,Population Membrane Permeable-Phenotype (%),HEK-293T; [4],0%
same,Population Mitochondria Different-Phenotype (%),HEK-293T; [4],80% and 78%
same,Population Mitotic Cells (%),HEK-293T; [4],12% and 25%
same,Population Normal (%),HEK-293T; [4],80% and 82%
same,Population Pyknosed Nuclei (%),HEK-293T; [4],16% and 9%
same,Population Tubulin-Different-Phenotype (%),HEK-293T; [4],84% and 89%
same,Population Apoptotic (%),HEK-293T; [5],77% and 81%
same,Population Fragmented Nuclei (%),HEK-293T; [5],7% and 4%
same,Population Healthy Nuclei (%),HEK-293T; [5],71% and 77%
same,Population Hoechst High Intensity Objects (%),HEK-293T; [5],21% and 16%
same,Population Membrane Permeable-Phenotype (%),HEK-293T; [5],1% and 0%
same,Population Mitochondria Different-Phenotype (%),HEK-293T; [5],62% and 68%
same,Population Mitotic Cells (%),HEK-293T; [5],22% and 18%
same,Population Normal (%),HEK-293T; [5],78% and 83%
same,Population Pyknosed Nuclei (%),HEK-293T; [5],21% and 18%
same,Population Tubulin-Different-Phenotype (%),HEK-293T; [5],64% and 65%
same,Population Apoptotic (%),HEK-293T; [6],92% and 93%
same,Population Fragmented Nuclei (%),HEK-293T; [6],9% and 5%
same,Population Healthy Nuclei (%),HEK-293T; [6],71% and 86%
same,Population Hoechst High Intensity Objects (%),HEK-293T; [6],23% and 19%
same,Population Membrane Permeable-Phenotype (%),HEK-293T; [6],2%
same,Population Mitochondria Different-Phenotype (%),HEK-293T; [6],83% and 86%
same,Population Mitotic Cells (%),HEK-293T; [6],7% and 6%
same,Population Normal (%),HEK-293T; [6],76% and 80%
same,Population Pyknosed Nuclei (%),HEK-293T; [6],18% and 8%
same,Population Tubulin-Different-Phenotype (%),HEK-293T; [6],85% and 89%
